pIC50: −log10 of the molar value. In brackets after ≈: the same amount, converted by molar mass.
Tests used:
[1] = molecular target: T1, Glutathione reductase, mitochondrial (Homo sapiens, UniProt P00390); assay: Inhibitory concentration against human Glutathione reductase was determined
T1 sequence (P00390 whole entry): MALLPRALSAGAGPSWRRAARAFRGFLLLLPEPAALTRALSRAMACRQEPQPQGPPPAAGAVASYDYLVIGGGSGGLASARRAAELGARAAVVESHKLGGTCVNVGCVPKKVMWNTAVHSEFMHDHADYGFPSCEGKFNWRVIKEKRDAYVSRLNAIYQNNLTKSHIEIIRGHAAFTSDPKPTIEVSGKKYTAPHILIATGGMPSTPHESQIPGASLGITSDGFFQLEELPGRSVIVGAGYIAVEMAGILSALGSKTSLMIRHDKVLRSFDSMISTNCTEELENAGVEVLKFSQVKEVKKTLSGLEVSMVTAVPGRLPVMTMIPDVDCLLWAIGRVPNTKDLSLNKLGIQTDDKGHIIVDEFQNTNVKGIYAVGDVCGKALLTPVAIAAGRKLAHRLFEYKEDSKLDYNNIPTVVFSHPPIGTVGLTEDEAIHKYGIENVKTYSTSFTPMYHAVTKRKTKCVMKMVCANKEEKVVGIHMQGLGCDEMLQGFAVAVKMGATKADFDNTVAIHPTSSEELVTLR
Outline: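 Human glutathione reductase purified from erythrocytes (42.3 mU) was run spectrophotometrically at 25 °C in 40 mM HEPES pH 7.5 with 1 mM EDTA and NADPH. It was preincubated with NADPH for 10 min, inhibitor was added at varying concentrations in DMSO (1% v/v final), and glutathione disulfide was then added.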

Leishmania donovani = assay: Anti parasitic activity against Leishmania donovani (cultured in murine macrophages); type: functional; conditions: for EC50: read-out: ED50 (the source's name)
KB = assay: Toxicity of the quinacrine derivatives was determined against the KB cell line in comparison to podophyllotoxin; type: functional; conditions: Homo sapiens, read-out: ED50 (the source's name)
Plasmodium falciparum [2] = assay: Antiparasitic activity for Plasmodium falciparum 3D7; type: functional; conditions: read-out: ED50 (the source's name)
Outline: (§1)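 Growth of P. falciparum in human red blood cells was measured by [³H]-hypoxanthine incorporation over 48 h. 3D7 is the chloroquine-sensitive strain and K1 the chloroquine-resistant strain.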

Trypanosoma cruzi [3] = assay: Anti parasitic activity against Trypanosoma cruzi (cultured in murine macrophages); type: functional; conditions: read-out: ED50 (the source's name)
Trypanosoma brucei = assay: Anti parasitic activity against Trypanosoma brucei; type: functional; conditions: read-out: ED50 (the source's name)
Trypanothione reductase = Trypanothione reductase (Trypanosoma cruzi, UniProt P28593); assay: Inhibitory concentration against trypanothione reductase was determined
Outline: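 Recombinant T. cruzi trypanothione reductase (128 mU) was followed spectrophotometrically at 25 °C in 40 mM HEPES pH 7.5 with 1 mM EDTA and NADPH. Enzyme and NADPH were preincubated for 10 min at 25 °C, inhibitor was added at varying concentrations in DMSO (1% v/v final), and the reaction was started with Try[SH]2.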

[4] = Ratio of Inhibitory activity against glutathione reductase and inhibitory activity against trypanothione reductase was determined
Trypanosoma cruzi [5] = assay: Anti parasitic activity against Trypanosoma cruzi; type: functional; conditions: read-out: ED50 (the source's name)
Outline: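 In vitro test against intracellular amastigotes of T. cruzi grown in murine macrophages.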

Plasmodium falciparum [6] = assay: Anti parasitic activity for Plasmodium falciparum K1; type: functional; conditions: read-out: ED50 (the source's name); outline: as §1

Trypanothione reductase, sequence (P28593 whole entry): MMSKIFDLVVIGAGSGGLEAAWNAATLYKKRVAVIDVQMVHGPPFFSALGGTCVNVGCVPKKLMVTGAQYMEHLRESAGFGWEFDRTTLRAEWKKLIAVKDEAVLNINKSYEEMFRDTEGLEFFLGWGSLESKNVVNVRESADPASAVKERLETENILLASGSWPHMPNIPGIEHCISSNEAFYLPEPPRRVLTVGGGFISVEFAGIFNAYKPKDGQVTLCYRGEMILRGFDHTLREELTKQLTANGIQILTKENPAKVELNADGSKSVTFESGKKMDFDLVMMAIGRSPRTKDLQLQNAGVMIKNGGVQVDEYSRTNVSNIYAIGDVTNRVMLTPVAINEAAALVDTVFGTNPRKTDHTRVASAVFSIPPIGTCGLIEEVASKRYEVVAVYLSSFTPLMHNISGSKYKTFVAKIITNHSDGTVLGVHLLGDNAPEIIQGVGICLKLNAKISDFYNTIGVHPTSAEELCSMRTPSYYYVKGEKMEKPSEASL

Molecule | pIC50 [1] | EC50 (Leishmania donovani) [µg/mL] | EC50 (KB) [µg/mL] | EC50 (Plasmodium falciparum [2]) [µg/mL] | EC50 (Trypanosoma cruzi [3]) [µg/mL] | EC50 (Trypanosoma brucei) [µg/mL] | pIC50 (Trypanothione reductase) | Selectivity [4] | EC50 (Trypanosoma cruzi [5]) [µg/mL] | ED50 (Leishmania donovani) [µg/mL] | EC50 (Plasmodium falciparum [6]) [µg/mL]
COc1ccc2nc3cc(Cl)ccc3c(NCCNC(=O)NCc3ccccc3)c2c1 | 4.57 | 10.7 (≈ 24.6 µM) | 4.1 (≈ 9.43 µM) | 0.069 (≈ 0.159 µM) | > 30 | 0.42 (≈ 0.966 µM) | 4.71 | 1.4 | – | – | –
COc1cc([C@@H]2c3cc4c(cc3[C@H](O)[C@H]3COC(=O)[C@H]23)OCO4)cc(OC)c1OC [PODOFILOX] | – | – | 0.008 (≈ 0.0193 µM) | – | – | – | – | – | – | – | –
c1ccc2[nH]cnc2c1 [BENZIMIDAZOLE] | – | – | – | – | – | – | – | – | 12.4 (≈ 105 µM) | – | –
Pentostam | – | – | – | – | – | – | – | – | – | 8.9 | –
N=C(N)c1ccc(OCCCCCOc2ccc(C(=N)N)cc2)cc1 [PENTAMIDINE] | – | – | – | – | – | 0.0002 (≈ 0.000587 µM) | – | – | – | – | –
COc1ccc2nc3cc(Cl)ccc3c(NCCCNS(=O)(=O)c3ccc4ccccc4c3)c2c1 | 4.57 | 1.9 (≈ 3.75 µM) | 0.4 (≈ 0.79 µM) | 0.01 (≈ 0.0198 µM) | 23.9 (≈ 47.2 µM) | 0.078 (≈ 0.154 µM) | 5.48 | 8.2 | – | – | –
COc1ccc2nc3cc(Cl)ccc3c(NCCCCNS(=O)(=O)c3ccc4ccccc4c3)c2c1 | 4.86 | 3.3 (≈ 6.35 µM) | 0.4 (≈ 0.769 µM) | 0.033 (≈ 0.0635 µM) | > 30 | 0.12 (≈ 0.231 µM) | 5.30 | 2.8 | – | – | –
CCN(CC)CCCC(C)Nc1ccnc2cc(Cl)ccc12 (stereo unspecified) [CHLOROQUINE] | – | – | – | 0.002 (≈ 0.00625 µM) | – | – | – | – | – | – | 0.15 (≈ 0.469 µM)
COc1ccc2nc3cc(Cl)ccc3c(NCCNS(=O)(=O)c3ccc4ccccc4c3)c2c1 | 5.00 | 5.8 (≈ 11.8 µM) | 2.7 (≈ 5.49 µM) | 0.025 (≈ 0.0508 µM) | > 30 | 0.47 (≈ 0.955 µM) | 5.23 | 1.7 | – | – | –
CCN(CC)CCCC(C)Nc1c2ccc(Cl)cc2nc2ccc(OC)cc12 (stereo unspecified) [QUINACRINE] | < 3.00 | – | – | – | – | – | 3.88 | > 7.5 | – | – | –
COc1ccc2nc3cc(Cl)ccc3c(NCCCNC(=O)NCc3ccccc3)c2c1 | 4.35 | 1.9 (≈ 4.23 µM) | 0.7 (≈ 1.56 µM) | 0.0005 (≈ 0.00111 µM) | 22 (≈ 49 µM) | 0.083 (≈ 0.185 µM) | 4.88 | 3.4 | – | – | 0.015 (≈ 0.0334 µM)
COc1ccc2nc3cc(Cl)ccc3c(NCCCCNC(=O)NCc3ccccc3)c2c1 | 4.25 | 1.9 (≈ 4.1 µM) | 0.8 (≈ 1.73 µM) | 0.0013 (≈ 0.00281 µM) | < 1 | 0.043 (≈ 0.0929 µM) | 4.81 | 3.6 | – | – | –
COc1ccc2nc3cc(Cl)ccc3c(NCCCCCCNC(=O)NCc3ccccc3)c2c1 | 4.77 | 5.8 (≈ 11.8 µM) | 4.3 (≈ 8.76 µM) | 0.14 (≈ 0.285 µM) | 6.8 (≈ 13.8 µM) | 0.46 (≈ 0.937 µM) | 4.94 | 1.5 | – | – | –
